These entries were drawn from the full list.
Apaf1 activ: activates human Apaf-1 apoptosome | O14727 | Apaf-1 apoptosome caspase-3 activation, DEVD-Rh110 fluorescence; stronger effect = lower value | activity change, negative = activation, % at 20 µM | 330,000 tested, 0.31% active | AID 489031;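 active = activity change at or below -40% at 20 µM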
Target sequence (O14727 whole entry, looked up): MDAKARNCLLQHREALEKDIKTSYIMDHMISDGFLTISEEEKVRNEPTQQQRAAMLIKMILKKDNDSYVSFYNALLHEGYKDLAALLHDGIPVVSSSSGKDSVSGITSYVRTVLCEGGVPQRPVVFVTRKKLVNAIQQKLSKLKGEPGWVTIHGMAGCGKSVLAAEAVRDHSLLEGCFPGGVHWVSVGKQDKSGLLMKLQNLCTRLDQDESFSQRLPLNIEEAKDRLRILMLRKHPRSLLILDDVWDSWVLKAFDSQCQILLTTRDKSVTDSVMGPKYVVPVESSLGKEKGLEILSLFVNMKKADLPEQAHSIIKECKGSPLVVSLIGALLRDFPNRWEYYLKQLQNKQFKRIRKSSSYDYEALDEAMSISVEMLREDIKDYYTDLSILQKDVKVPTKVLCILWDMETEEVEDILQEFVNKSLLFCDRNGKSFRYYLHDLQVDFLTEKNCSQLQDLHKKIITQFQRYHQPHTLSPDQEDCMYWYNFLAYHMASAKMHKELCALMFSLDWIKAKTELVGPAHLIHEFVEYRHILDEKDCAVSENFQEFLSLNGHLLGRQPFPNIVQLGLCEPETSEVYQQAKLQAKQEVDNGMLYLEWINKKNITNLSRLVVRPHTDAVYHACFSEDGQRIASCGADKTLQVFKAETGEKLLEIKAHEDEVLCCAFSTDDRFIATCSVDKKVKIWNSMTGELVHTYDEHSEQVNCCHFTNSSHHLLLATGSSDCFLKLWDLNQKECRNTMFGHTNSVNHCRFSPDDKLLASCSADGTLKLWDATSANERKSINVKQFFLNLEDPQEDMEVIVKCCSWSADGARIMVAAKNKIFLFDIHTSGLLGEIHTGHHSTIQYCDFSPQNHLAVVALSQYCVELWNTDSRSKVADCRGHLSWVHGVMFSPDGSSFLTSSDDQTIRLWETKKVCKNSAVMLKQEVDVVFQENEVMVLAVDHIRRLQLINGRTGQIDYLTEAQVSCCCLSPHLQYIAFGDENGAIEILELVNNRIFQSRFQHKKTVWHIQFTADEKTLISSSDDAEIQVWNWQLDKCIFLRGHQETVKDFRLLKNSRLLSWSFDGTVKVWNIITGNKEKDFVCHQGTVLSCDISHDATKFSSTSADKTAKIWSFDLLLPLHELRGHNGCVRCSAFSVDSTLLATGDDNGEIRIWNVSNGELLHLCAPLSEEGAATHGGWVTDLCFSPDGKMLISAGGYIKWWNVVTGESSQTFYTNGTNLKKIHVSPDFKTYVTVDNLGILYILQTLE
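Schedule: 30 min preincubation, 50 min reaction, room temperature / System: biochemical Apaf-1 apoptosome reconstitution / Medium: 20 mM HEPES pH 7.5 with CHAPS, BSA / Evaluation: Caspase-3 cleavage activity downstream of Apaf-1 activation / Detection: Caspase-3-released Rh110 fluorescence, 540 nm emission, 480 nm excitation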
Rh110 interf act: Rh110 signal interference in Apaf-1 activator counter-screen. shares compounds with Apaf1 activ. Rh110 fluorescence interference, quenched caspase reaction, Ex480/Em540. fluorescence interference (activity change), % at 20 µM, hits read low. 980 tested, under 10 active. AID 504616;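 active = mean activity change at or below -40% when tested at 20 µM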
Apaf-1 act conf2: confirmation of human Apaf-1 activators; shares compounds with Apaf1 activ; reconstituted apoptosome caspase-3 activity, DEVD-Rh110 fluorescence; stronger effect = lower value; activity change, negative = activation, % at 20 µM; 980 tested, 5% active; AID 504617;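 active = mean activity change at or below -40%, meaning activation of 40% or more, at 20 µM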
Fluor interf act: Apaf-1 activator counter-screen fluorescence artifact | EC50, µM | 55 tested, under 10 active | fluorescence interference counterscreen, Apaf-1 activator assay | shares compounds with Apaf1 activ; call rule not given here
Numbers stand for hits; – = inactive; · = no result given.

SMILES	Apaf1 activ	Rh110 interf act	Apaf-1 act conf2	others
CC(C)Oc1cccc(C(=O)Nc2ncn[nH]2)c1	-47.8	–	–
COc1cc2nc(N3CCNCC3)nc(N)c2cc1OC	–	·	·
Cc1cc(C)c(C(N)=O)c(Nc2cccc3ccccc23)n1	–	·	·
COc1ccc(-c2cc(C(=O)N3CCN(C(c4ccccc4)c4ccccc4)CC3)no2)cc1OC	-159.3	–	–
COc1cc(C)c(NC(=O)COc2ccc3c(c2)CCC3)cc1OC	-283.9	–	–
O=C(Nc1ccccc1N1CCCC1)C1CCN(S(=O)(=O)c2cccc(C(F)(F)F)c2)CC1	–	·	·
CCOc1ccc2nc3cc(NCc4ccc(OC)cc4)ccc3c(N)c2c1	–	·	·
COc1ccc(N/C=C2\CCc3ccccc3C2=O)cc1	–	·	·
COC(=O)CCC(=O)OC1(C)C(=O)C2=CN(CCc3ccccn3)C(c3ccc(OC)cc3)=CC2=C(Br)C1=O (stereo not given)	–	·	·
CCCCCCC(=O)Nc1nc(C)c(-c2csc(Nc3cc(OC)ccc3OC)n2)s1	–	·	·
Cc1ccc(-n2nc3ccc(N)cc3n2)cc1Cl	–	·	·
NS(=O)(=O)Cc1noc2ccccc12	-79	–	–
CCN(CC)c1ccc(S(=O)(=O)N2CCCCC2)cc1NC(=O)C1CSC2(C)CCC(=O)N12 (stereo not given)	–	·	·
CCC(C)c1ccc(NC(=O)C2CCN(c3ncccn3)CC2)cc1 (stereo not given)	-121.7	–	–
C#CCOCCOCCOCCNc1nc(N2CCN(C(=O)CCCCCCCCCCNC(=O)[C@@H](CCC(=O)O)n3cc(CCCCCN)nn3)CC2)nc(N2CCN(C(=O)CCCCCCCCCCNC(=O)[C@H]([C@@H](C)CC)n3cc(CCCCCN)nn3)CC2)n1	–	·	·
Cc1noc(C)c1NC(=O)N(C)C[C@H]1Oc2ccc(NC(=O)CCN3CCOCC3)cc2C(=O)N([C@H](C)CO)C[C@@H]1C	-45.7	–	–
COc1ccccc1-c1nc2n(n1)C(c1cccs1)C(C(=O)Nc1cccnc1)=C(C)N2 (stereo not given)	-244	–	–
Fc1ccc(/C=N/Nc2nc3ccccc3[nH]2)cc1F	-64	–	–
CC1CCN(C2=C(NS(=O)(=O)c3ccccc3)C(=O)c3ccccc3C2=O)CC1	–	·	·
COCC(=O)O[C@]1(CCN(C)CCCc2nc3ccccc3[nH]2)CCc2cc(F)ccc2[C@@H]1C(C)C	–	·	·
CCc1ccccc1NC(=O)CCNS(=O)(=O)c1cc(Br)cnc1N	–	·	·
CCC(CC)c1nnc(NC(=O)CN2C(=O)c3ccccc3C2=O)s1	–	·	·
Cc1cc(C)n(-c2cc(Cl)cc(Cl)c2)c(=O)c1C#N	-403.0	–	–
CCCCCCSc1ccc(-c2nc3cc(C)ccn3c2NC2CCCCC2)cc1	–	·	·
Cc1c(CCOC(=O)c2ccc(Cl)cc2Cl)sc[n+]1CC(=O)c1ccc(Br)cc1	–	·	·
SMILES	Apaf1 activ	Rh110 interf act	Apaf-1 act conf2	others
COc1cc2c(cc1OC)CN(Cc1cc(=O)n3c(-c4ccccc4)csc3n1)CC2	–	·	·
N#Cc1c2c(c(-n3cnc4ccccc43)n3c1nc1ccccc13)CCC2	–	·	·
COc1ccc(CCNc2nc(-c3ccc(F)cc3)c(CC(=O)O)s2)cc1OC	-161.6	–	–
Cc1ccc(-c2nn3c(C)nnc3c3ccccc23)cc1S(=O)(=O)NC(C)c1ccccc1 (stereo not given)	–	·	·
CSc1ccccc1NC(=O)c1cc(S(=O)(=O)N(C)C)ccc1N1CCCC1	–	·	·
CCN(CC)CCOC(=O)c1ccc(N/C=C(/C#N)c2nc(-c3cc4ccccc4oc3=O)cs2)cc1	–	·	·
C#CCOCCOCCOCCNc1nc(N2CCN(C(=O)CCCCCCCCCCNC(=O)[C@@H](CCSC)n3cc(CCO)nn3)CC2)nc(N2CCN(C(=O)CCCCCCCCCCNC(=O)[C@H]([C@@H](C)CC)n3cc(CCCCCN)nn3)CC2)n1	–	·	·
C/C(=N\NC(=O)c1ccc(NS(=O)(=O)c2cccs2)cc1)c1ccc(Cl)cc1	-46	–	–
CC(C)c1ccc(-n2nc3ccc(N)cc3n2)cc1	–	·	·
O=C(N/N=C/c1cc(Cl)cc([N+](=O)[O-])c1O)NC12CC3CC(CC(C3)C1)C2	-56	–	-121	Fluor interf act=–
Cc1ccc2ccc(C3C(=O)c4ccccc4C3=O)nc2c1	-170	–	–
